Source: ChEMBL document CHEMBL4261563, “Synthesis and in vitro evaluation of substituted 3-cinnamoyl-4-hydroxy-pyran-2-one (CHP) in pursuit of new potential antituberculosis agents” (Medchemcomm, 2018)
Converted amounts (≈) assume the structure as drawn.

What was measured:
[1] = test system: Mycolicibacterium smegmatis; test: Antimycobacterial activity against Mycobacterium smegmatis after 72 hrs by broth microdilution method; format: functional
[2] = test system: Mycobacterium tuberculosis; test: Antitubercular activity against Mycobacterium tuberculosis H37Rv after 2 weeks by broth microdilution method; format: functional; settings: 336 h
Outline: (§1)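 Middlebrook 7H9 broth microdilution with 10% ADC, compounds at […] μg ml−1 in duplicate. Each well received mid-log M. tuberculosis H37Rv at ∼1 × 10^5 CFU ml−1, checked by plating 10-fold dilutions on 7H11 agar (37 °C, read at four weeks). Drug-free broth was the negative control. MIC was the lowest concentration (μg ml−1) preventing visible growth after two weeks.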

[3] = test system: Bacillus subtilis; test: Antibacterial activity against Bacillus subtilis ATCC 11774 after 24 hrs by broth microdilution method; format: functional; settings: ATCC 11774, 24 h
Outline: (§2)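 Strains revived on Mueller Hinton agar, 37 °C for 24 h. MIC by broth microdilution in MH broth, read after 24 h at 37 °C by visual turbidity, highest concentration tested 128 μg ml−1. Levofloxacin as positive control.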

[4] = test system: Escherichia coli; test: Antibacterial activity against Escherichia coli ATCC 10536 after 24 hrs by broth microdilution method; format: functional; settings: ATCC 10536, 24 h; outline: as §2
[5] = test system: Enterococcus faecalis; test: Antibacterial activity against Enterococcus faecalis ATCC 51299 after 24 hrs by broth microdilution method; format: functional; settings: ATCC 51299, 24 h; outline: as §2
[6] = test system: Pseudomonas aeruginosa; test: Antibacterial activity against Pseudomonas aeruginosa ATCC 10145 after 24 hrs by broth microdilution method; format: functional; settings: ATCC 10145, 24 h; outline: as §2
[7] = test system: Staphylococcus epidermidis; test: Antibacterial activity against Staphylococcus epidermidis ATCC 12228 after 24 hrs by broth microdilution method; format: functional; settings: ATCC 12228, 24 h; outline: as §2
[8] = test system: Micrococcus luteus; test: Antibacterial activity against Micrococcus luteus ATCC 10240 after 24 hrs by broth microdilution method; format: functional; settings: ATCC 10240, 24 h; outline: as §2
[9] = test system: Klebsiella pneumoniae; test: Antibacterial activity against Klebsiella pneumoniae ATCC BAA-2146 after 24 hrs by broth microdilution method; format: functional; settings: ATCC BAA-2146, 24 h; outline: as §2
[10] = test system: Staphylococcus aureus; test: Antibacterial activity against Staphylococcus aureus ATCC 25923 after 24 hrs by broth microdilution method; format: functional; settings: ATCC 25923, 24 h; outline: as §2
[11] = test system: HEK293; test: Cytotoxicity against HEK293 cells by MTT assay; format: cell-based, Homo sapiens; settings: for IC50: Homo sapiens, HEK293; for Activity: human, hek293
Outline: (§3)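 HEK-293 (from NCCS, Pune) treated at 1, 20, 40 and 80 μM, then at 100 μM. Percentage growth inhibition measured by MTT assay. IC50 assigned from whether inhibition reached ≥50% at 100 μM, the highest concentration tested.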

[12] = test system: Mycobacterium tuberculosis; test: Antitubercular activity against Mycobacterium tuberculosis H37Rv; format: functional; outline: as §1
[13] = Selectivity ratio of MIC for Mycobacterium smegmatis to MIC for Mycobacterium tuberculosis H37Rv; format: functional
[14] = test system: MCF7; test: Cytotoxicity against human MCF7 cells assessed as growth inhibition by MTT assay; format: cell-based; settings: for Activity: human, mcf7
Outline: (§4)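 HCT-116, MCF-7 and PC-3 cells (from NCI, USA) exposed to double dilutions from 0.0 to 100 μM. Growth inhibition measured by MTT cell viability assay. Results given as mean ± standard deviation of percentage growth inhibition.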

[15] = test system: HCT-116; test: Cytotoxicity against human HCT116 cells assessed as growth inhibition by MTT assay; format: cell-based; settings: for Activity: human, hct-116; outline: as §4
[16] = Cytotoxicity against human MCF7 cells assessed as growth inhibition at 100 uM by MTT assay relative to control; format: cell-based; settings: read-out: GI; outline: as §4
[17] = Cytotoxicity against human HCT116 cells assessed as growth inhibition at 100 uM by MTT assay relative to control; format: cell-based, HCT-116; settings: read-out: GI; outline: as §4
[18] = Cytotoxicity against human PC3 cells assessed as growth inhibition at 100 uM by MTT assay relative to control; format: cell-based, PC-3; settings: read-out: GI; outline: as §4
[19] = Cytotoxicity against HEK293 cells assessed as growth inhibition at 100 uM by MTT assay relative to control; format: cell-based; settings: human, read-out: GI; outline: as §3
[20] = test system: PC-3; test: Cytotoxicity against human PC3 cells assessed as growth inhibition by MTT assay; format: cell-based; settings: for Activity: human, pc-3; outline: as §4

CCOc1ccc(/C=C/C(=O)c2c(O)cc(C)oc2=O)cc1
MIC ([1]; read-out: MIC): > 128 mg/L
MIC [2]: 256 mg/L (≈ 852 µM)

C[C@H]1COc2c(N3CCN(C)CC3)c(F)cc3c(=O)c(C(=O)O)cn1c23.C[C@H]1COc2c(N3CCN(C)CC3)c(F)cc3c(=O)c(C(=O)O)cn1c23.O [LEVOFLOXACIN]
MIC [3]: 0.39 mg/L
MIC ([1]; read-out: MIC): 2.5 mg/L
MIC [2]: 2.5 mg/L
MIC [4]: 0.078 mg/L
MIC [5]: 0.156 mg/L
MIC [6]: 0.312 to 0.625 mg/L
MIC [7]: 0.039 to 0.078 mg/L
MIC [8]: 0.078 mg/L
MIC [9]: 0.625 to 1.25 mg/L
MIC [10]: 0.078 to 0.156 mg/L

COc1ccccc1/C=C/C(=O)c1c(O)cc(C)oc1=O
MIC ([1]; read-out: MIC): > 128 mg/L
MIC [2]: 32 to 64 mg/L (≈ 112 to 224 µM)

CC[C@@H](CO)NCCN[C@@H](CC)CO [ETHAMBUTOL]
MIC [2]: 2.5 mg/L (≈ 12.2 µM)

COc1cc(/C=C/C(=O)c2c(O)cc(C)oc2=O)cc(OC)c1OC
MIC ([1]; read-out: MIC): > 128 mg/L
MIC [2]: 8 mg/L (≈ 23.1 µM)
IC50 [11]: 100 µM

Cc1cc(O)c(C(=O)/C=C/c2ccc(C(F)(F)F)cc2)c(=O)o1
MIC ([1]; read-out: MIC): > 128 mg/L
MIC [2]: 256 mg/L (≈ 790 µM)
IC50 [11]: 100 µM

COc1cc(/C=C/C(=O)c2c(O)cc(C)oc2=O)ccc1O
MIC ([1]; read-out: MIC): > 128 mg/L
MIC [2]: 32 mg/L (≈ 106 µM)
IC50 [11]: > 100 µM

Cc1cc(O)c(C(=O)/C=C/c2ccccc2Cl)c(=O)o1
MIC ([1]; read-out: MIC): > 128 mg/L
MIC [2]: 16 mg/L (≈ 55 µM)
IC50 [11]: > 100 µM

CO[C@H]1/C=C/O[C@@]2(C)Oc3c(C)c(O)c4c(O)c(c(/C=N/N5CCN(C)CC5)c(O)c4c3C2=O)NC(=O)/C(C)=C\C=C\[C@H](C)[C@H](O)[C@@H](C)[C@@H](O)[C@@H](C)[C@H](OC(C)=O)[C@@H]1C [RIFAMPIN]
MIC [2]: 0.078 mg/L (≈ 0.0948 µM)
MIC [12]: 0.2 mg/L (≈ 0.243 µM)
Selectivity ratio [13]: 500

Cc1cc(O)c(C(=O)/C=C/c2cccc(C(F)(F)F)c2)c(=O)o1
MIC ([1]; read-out: MIC): > 128 mg/L
MIC [2]: 256 mg/L (≈ 790 µM)
IC50 [11]: > 100 µM

Cc1cc(O)c(C(=O)/C=C/c2ccc(O)cc2)c(=O)o1
MIC ([1]; read-out: MIC): > 128 mg/L
MIC [2]: 64 mg/L (≈ 235 µM)

Cc1cc(O)c(C(=O)/C=C/c2ccccc2O)c(=O)o1
MIC ([1]; read-out: MIC): > 128 mg/L
MIC [2]: 8 to 16 mg/L (≈ 29.4 to 58.8 µM)

COc1cccc(/C=C/C(=O)c2c(O)cc(C)oc2=O)c1
MIC ([1]; read-out: MIC): > 128 mg/L
MIC [2]: 8 to 16 mg/L (≈ 27.9 to 55.9 µM)

Cc1cccc(/C=C/C(=O)c2c(O)cc(C)oc2=O)c1
MIC ([1]; read-out: MIC): > 128 mg/L
MIC [2]: 32 mg/L (≈ 118 µM)
IC50 [11]: 100 µM

NNC(=O)c1ccncc1 [ISONIAZID]
MIC [1]: 25 mg/L (≈ 182 µM)
MIC [2]: 0.312 mg/L (≈ 2.28 µM)
MIC [12]: 0.02 mg/L (≈ 0.146 µM)
Selectivity ratio [13]: 1000

Cc1cc(O)c(C(=O)/C=C/c2ccccc2)c(=O)o1
Activity [14]: Dose-dependent effect
MIC [3]: > 128 mg/L
MIC ([1]; read-out: MIC): > 128 mg/L
MIC [2]: 4 mg/L (≈ 15.6 µM)
Activity [11]: Dose-dependent effect
Activity [15]: Dose-dependent effect
MIC [4]: > 128 mg/L
inhibition at 100 µM [16]: 38 to 44%
MIC [5]: > 128 mg/L
MIC [6]: > 128 mg/L
MIC [7]: > 128 mg/L
inhibition at 100 µM [17]: 50%
inhibition at 100 µM [18]: 38 to 44%
inhibition at 100 µM [19]: 38 to 44%
MIC [8]: > 128 mg/L
MIC [9]: 128 mg/L (≈ 499 µM)
MIC [10]: > 128 mg/L
Activity [20]: Dose-dependent effect

COc1cc(OC)c(OC)cc1/C=C/C(=O)c1c(O)cc(C)oc1=O
MIC ([1]; read-out: MIC): > 128 mg/L
MIC [2]: 8 mg/L (≈ 23.1 µM)
IC50 [11]: 100 µM

COc1ccc(OC)c(/C=C/C(=O)c2c(O)cc(C)oc2=O)c1
MIC ([1]; read-out: MIC): > 128 mg/L
MIC [2]: 4 to 8 mg/L (≈ 12.6 to 25.3 µM)
IC50 [11]: 100 µM

Cc1cc(O)c(C(=O)/C=C/c2cccc(Br)c2)c(=O)o1
MIC ([1]; read-out: MIC): > 128 mg/L
MIC [2]: 4 to 8 mg/L (≈ 11.9 to 23.9 µM)
IC50 [11]: 100 µM

Cc1cc(O)c(C(=O)/C=C/c2cc(Br)cs2)c(=O)o1
MIC ([1]; read-out: MIC): > 128 mg/L
MIC [2]: 4 to 8 mg/L (≈ 11.7 to 23.4 µM)
IC50 [11]: 100 µM

Cc1cc(O)c(C(=O)/C=C/c2ccccc2C(F)(F)F)c(=O)o1
MIC ([1]; read-out: MIC): > 128 mg/L
MIC [2]: 8 mg/L (≈ 24.7 µM)

COc1ccc(/C=C/C(=O)c2c(O)cc(C)oc2=O)cc1
MIC ([1]; read-out: MIC): > 128 mg/L
MIC [2]: 32 mg/L (≈ 112 µM)
IC50 [11]: 100 µM

Cc1cc(O)c(C(=O)/C=C/c2ccco2)c(=O)o1
MIC ([1]; read-out: MIC): > 128 mg/L
MIC [2]: 16 to 32 mg/L (≈ 65 to 130 µM)

COc1cc(C(F)(F)F)ccc1/C=C/C(=O)c1c(O)cc(C)oc1=O
MIC ([1]; read-out: MIC): > 128 mg/L
MIC [2]: 256 mg/L (≈ 723 µM)
IC50 [11]: 100 µM

Cc1cc(O)c(C(=O)/C=C/c2ccsc2)c(=O)o1
MIC ([1]; read-out: MIC): > 128 mg/L
MIC [2]: 32 to 64 mg/L (≈ 122 to 244 µM)

Cc1cc(O)c(C(=O)/C=C/c2cccc(O)c2)c(=O)o1
MIC ([1]; read-out: MIC): > 128 mg/L
MIC [2]: 8 to 16 mg/L (≈ 29.4 to 58.8 µM)
IC50 [11]: > 100 µM

Cc1ccc(/C=C/C(=O)c2c(O)cc(C)oc2=O)cc1
MIC ([1]; read-out: MIC): > 128 mg/L
MIC [2]: 8 mg/L (≈ 29.6 µM)
IC50 [11]: > 100 µM

Cc1cc(O)c(C(=O)/C=C/c2ccc(Br)cc2)c(=O)o1
MIC ([1]; read-out: MIC): > 128 mg/L
MIC [2]: 8 to 16 mg/L (≈ 23.9 to 47.7 µM)
IC50 [11]: 100 µM

CCOc1cccc(/C=C/C(=O)c2c(O)cc(C)oc2=O)c1
IC50 ([14]; Homo sapiens, MCF7): 80 µM
Activity [14]: Dose-dependent effect
MIC [3]: > 128 mg/L
MIC ([1]; read-out: MIC): > 128 mg/L
MIC [2]: 4 mg/L (≈ 13.3 µM)
IC50 [11]: 80 to 100 µM
Activity [11]: Dose-dependent effect
IC50 ([15]; Homo sapiens, HCT-116): 80 µM
Activity [15]: Dose-dependent effect
MIC [4]: > 128 mg/L
inhibition at 100 µM [16]: 67 to 70%
MIC [5]: > 128 mg/L
MIC [6]: > 128 mg/L
MIC [7]: > 128 mg/L
inhibition at 100 µM [17]: 67 to 70%
inhibition at 100 µM [18]: 67 to 70%
inhibition at 100 µM [19]: 67 to 70%
MIC [8]: > 128 mg/L
MIC [9]: 128 mg/L (≈ 426 µM)
MIC [10]: > 128 mg/L
IC50 ([20]; Homo sapiens, PC-3): 80 µM
Activity [20]: Dose-dependent effect

CN[C@@H]1[C@H](O[C@H]2[C@H](O[C@H]3[C@H](O)[C@@H](O)[C@H](N=C(N)N)[C@@H](O)[C@@H]3N=C(N)N)O[C@@H](C)[C@]2(O)C=O)O[C@@H](CO)[C@H](O)[C@H]1O [STREPTOMYCIN]
MIC [2]: 1.25 mg/L (≈ 2.15 µM)
